SR-BI DiI inh: mouse SR-BI HDL lipid transfer inhibition; AID 488896; actives 0.96% (n = 320,000); ldlA[mSR-BI] CHO cells, DiI-HDL uptake fluorescence, 3 h; inhibition, % at 12.5 µM; Q61009;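 active means mean replicate inhibition of at least 70% and a set share of replicates each scoring 70 or more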;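 further: 0% = median of neutral control wells and 100% = median of positive control wells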
FXN GAA850 act: increases GAA850 frataxin promoter reporter activity; HEK293 lucGAA850 FXN promoter luciferase reporter, 24 h; percent of 10 µM SAHA response; AID 540364; activation, % at 6 µM; actives 0.56% (n = 360,000);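 active means activation above the average of all compounds screened plus 3 SD, cutoff fixed separately per campaign, cut at about 7.5% in these data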;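 further: 0% = DMSO wells and 100% = 10 µM SAHA wells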
GASC-1 inh: human JMJD2C demethylase inhibition; GST-JMJD2C(1-420) H3K9me3 demethylation, DELFIA europium; AID 2099; inhibition, % at 2.35 µM; actives 0.069% (n = 330,000);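 active means more than half of a compound's replicate wells show inhibition beyond 50%, single wells judged on their own value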;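 further: signal counts dimethyl H3K9 product captured on neutravidin plate; 0% = median of DMSO wells and 100% = 0.3 times that DMSO median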
Target sequence (Q9H3R0 1-420 limits assumed): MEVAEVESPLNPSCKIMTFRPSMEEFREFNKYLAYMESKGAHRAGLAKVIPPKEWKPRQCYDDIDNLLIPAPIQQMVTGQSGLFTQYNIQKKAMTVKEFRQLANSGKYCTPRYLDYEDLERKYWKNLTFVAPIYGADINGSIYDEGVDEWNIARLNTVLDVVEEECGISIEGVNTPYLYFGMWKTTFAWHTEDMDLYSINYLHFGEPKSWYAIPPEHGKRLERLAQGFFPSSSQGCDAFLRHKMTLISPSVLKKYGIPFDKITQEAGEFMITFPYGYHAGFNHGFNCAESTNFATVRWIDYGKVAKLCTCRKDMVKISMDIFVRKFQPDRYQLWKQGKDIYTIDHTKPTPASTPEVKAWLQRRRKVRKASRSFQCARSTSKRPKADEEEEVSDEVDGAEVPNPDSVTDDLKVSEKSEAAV
SR-BI DiI-HDL act: SR-BI HDL lipid transfer activation. CHO ldlA[mSR-BI] cells, DiI-HDL uptake fluorescence, 3 h; 100 = double the neutral-control signal. activation, % at 12.5 µM. actives 0.096% (n = 320,000). AID 504775;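 active means mean replicate activation of at least 60% and every replicate at or above 60%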;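 further: 0% = median plate neutral-control signal and 100% = twice that signal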
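Material: SR-BI-overexpressing, LDLR-lacking CHO cells; schedule: compound exposure 3 h, 37 °C; reagent: DiI-labelled HDL at 10 µg/mL final; technique: bottom-read fluorescence, 550/595 nm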
AHR activator: activators of human aryl hydrocarbon receptor; AID 2796; P35869; AHR-responsive luciferase reporter cells, luminescence; actives 2.5% (n = 320,000); activation, % at 5 µM; in the data active means activation above about 47%;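 further: 0% = vehicle wells and 100% = reference agonist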
AHR act cf: confirmation of human aryl hydrocarbon receptor activators | shares compounds with AHR activator | human cells, AHR-responsive luciferase reporter, luminescence | activation, % at 9 µM | actives 87% (n = 2,300); in the data active means activation above about 49%;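 further: HepG2 hepatoma cells carrying a DRE-driven firefly luciferase reporter; 0% = vehicle wells and 100% = reference agonist wells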
PXR counter: counter-screen for AHR activators: human PXR activators. AID 434939. actives 88% (n = 2,300). shares compounds with AHR activator. cell-based PXR reporter, luciferase luminescence. activation, % at 11.6 µM; in the data active means activation above about 11%;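 further: human hepatoma DPX-2 cells expressing full-length human PXR; 0% = DMSO and 100% = reference agonist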
Numbers without * were called inactive; . = no result given. Compounds with a hit are over-represented: about 3.7% of the library has one in this group of screens.

SMILES	SR-BI DiI inh	FXN GAA850 act	GASC-1 inh	SR-BI DiI-HDL act	AHR activator	AHR act cf	PXR counter
COc1ccc(O)c(-c2cc(-c3cccs3)[nH]n2)c1	36.2	5.0	7.1	-36.2	86.5*	138.5*	26.3*
O=C(O)c1cc(S(=O)(=O)Nc2ccc3c(c2)OCCO3)c(Cl)cc1Cl	-15.8	-11.2	-2.3	15.8	82.9*	14.8	13.7*
COc1ccc(/C=C(/NC(=O)c2ccc(Br)cc2)C(=O)Nc2cccc(C(=O)O)c2)cc1	.	2.1	.	.	.	.	.
CCN(CC)C(=O)c1sc(NC(=O)c2c(OC)cccc2OC)c(C#N)c1C	93.9*	0.1	-2.9	-84.7	131.9*	91.5*	172.7*
CNC(=O)c1[nH]cnc1C(=O)Nc1cccc(C)c1	-4.4	3.5	2.3	4.4	101.2*	133.0*	24.4*
COc1cccc(/C=C/C(=O)Nc2ccc3nc4n(c(=O)c3c2)CCCC4)c1OC	69.4	2.5	47.8	-69.4	1.1	.	.
Cc1ccc(S(=O)(=O)N(C)C)cc1NC(=O)C(C)OC(=O)C1CCCC1 (stereo not given)	-10.2	-1.3	2.3	10.2	-0.8	.	.
CC[C@H](C)[C@H](NS(=O)(=O)c1ccc(C)cc1)C(=O)N1CCC(C(=O)N[C@@H](C)C(=O)O)CC1	-27.3	0.6	-6.8	27.3	1.8	.	.
CC(=O)Nc1ccc2nc(-c3ccccn3)[nH]c2c1	-0.5	3.2	-1.3	0.5	35.1	.	.
Cc1ccc(NS(=O)(=O)c2cccc(C(=O)NNC(=O)c3cccn3C)c2)c(C)c1	6.1	3.5	-15.7	-6.1	2.4	.	.
O=C(Cc1nc2ccccc2[nH]1)c1ccc(Cl)cc1	.	1.2	20.6	.	20.0	.	.
OCC1(Cc2ccc(F)cc2F)CCCN(CCCc2ccccc2)C1 (stereo not given)	-11.9	-2.4	8.7	11.9	-0.4	.	.
CCN(CC)C(=O)Cn1cc(C(=O)C(=O)N2CCc3ccccc32)c2ccccc21	-2.9	-2.2	-6.2	2.9	97.8*	88.5*	243.2*
N#Cc1ccccc1NC(=O)c1ccccc1OCC(=O)NCc1ccco1	-10.2	3.6	6.6	10.2	117.0*	109.5*	47.0*
NC(=Nc1ccccc1)NC(=O)c1nc(Cl)c(N)nc1N	2.7	5.6	-2.8	-2.7	85.5*	29.8	35.4*
COc1cc(NC(=O)c2cc(CC(C)C)on2)c(OC)cc1Cl	38.6	0.9	-4.5	-38.6	91.0*	85.5*	14.9*
CCOC(=O)c1c(NCc2ccc3c(c2)OCO3)c2ccccc2[nH]c1=O	18.5	0.5	5.1	-18.5	109.3*	74.5*	156.0*
CCc1nnc(NC(=O)CSc2nc3c(c(=O)n2C)SC(C)C3)s1 (stereo not given)	-1.5	-0.4	-7.6	1.5	36.9	.	.
O=C1c2ccccc2C(=O)c2c1cccc2N(CCO)CCO	-1.8	0.4	2.7	1.8	130.5*	13.6	7.7
COc1ccc(-c2noc(CCCC(=O)NC3CCCCC3)n2)cc1OC	.	0.8	3.1	.	-1.7	.	.
CCCCNc1c(-c2ccc(OC)c(SC3CCCCC3)c2)nc2cnccn12	27.3	-1.7	0.5	-27.3	94.1*	57.6*	168.9*
CC(C)c1ccc2nc(NC(=O)C3CC3)sc2c1	-3.9	6.7	1.4	3.9	89.0*	79.0*	38.6*
O=C(C[n+]1cc(Br)cc2ccccc21)c1ccccc1	9.3	2.5	-8.5	-9.3	93.4*	96.3*	103.3*
Nc1nc(SCC(=O)c2cccs2)n[nH]1	20.5	2.4	-8.7	-20.5	4.1	.	.
Cc1cc(=O)oc2cc(OCC(=O)Nc3ccccc3C(N)=O)c(Cl)cc12	-18.3	0.1	126.9	18.3	1.7	.	.
SMILES	SR-BI DiI inh	FXN GAA850 act	GASC-1 inh	SR-BI DiI-HDL act	AHR activator	AHR act cf	PXR counter
COc1ccccc1-c1nnc(SCC(=O)Nc2c(Cl)cccc2Cl)o1	23.0	-1.4	8.4	-23.0	79.7*	95.4*	82.8*
Cc1cccc(C)c1NC(=O)/C(C#N)=C/c1ccc(-c2ccc(C(=O)O)cc2)o1	.	3.7	5.5	.	2.5	.	.
CCC1CCCCN1CCCNC(=O)c1nn(C)c2c1CS(=O)(=O)c1ccccc1-2 (stereo not given)	13.0	2.2	-7.7	-13.0	-1.7	.	.
Cc1ccccc1NC(=O)COc1ccc(S(=O)(=O)N2CCCC2)cc1C	20.2	4.5	1.2	.	3.4	.	.
Cc1nn(-c2ccccc2)c(Cl)c1/C=N/N1CCN(c2ccccn2)CC1	32.6	1.3	1.4	-32.6	161.0*	4.0	27.2*
Cc1ccc(C(=O)COC(=O)CN2C(=O)C3C4C=CC(C4)C3C2=O)cc1C (stereo not given)	-5.2	0.5	-1.3	5.2	-0.2	.	.
O=C1C(c2cc(=O)c3ccccc3[nH]2)=C(O)c2ccccc21	6.6	4.4	-1.7	-6.6	167.3*	191.5*	25.3*
CCOCCCNC(=O)c1ccc(N2CC3CC(C2)c2cccc(=O)n2C3)c(NC(=O)Nc2cccc(OC)c2)c1 (stereo not given)	-19.6	-4.0	-1.1	19.6	2.9	.	.
C=C(C)c1cccc(C(C)(C)NC(=O)Nc2ncccn2)c1	-5.9	0.2	-0.6	5.9	-1.5	.	.
Cn1c(C(=O)O)cc2cc(Oc3ccccc3)ccc21	-27.6	-0.1	3.8	27.6	-0.7	.	.
Cn1cccc1/C=N/n1c(-c2ccc(C(C)(C)C)cc2)n[nH]c1=S	-10.0	2.2	-17.4	10.0	125.7*	103.7*	260.8*
CCc1c(C)nc(SCC(N)=O)c(C#N)c1C	21.2	0.2	-4.0	-21.2	-1.6	.	.
O=C(N=NC(=O)c1ccco1)c1ccc2c(O)n(N3C(=O)c4ccccc4C3=O)c(O)c2c1	-55.2	3.0	4.2	55.2	0.7	.	.
N#Cc1ccc(C23OCCN2CCn2c3c3ccccc3[n+]2[O-])cc1 (stereo not given)	3.4	-1.3	-3.7	-3.4	111.8*	122.0*	46.5*
O=C(c1ccccc1)N1CCOC12CCN(c1ncc(C(F)(F)F)cc1Cl)CC2	-6.0	3.7	-3.8	6.0	-0.2	.	.
Cc1ccc(Nc2ccc(-n3ccnc3)nn2)cc1C	14.5	0.1	-8.4	-14.5	90.9*	47.7*	-0.7
Cc1cccc(NC2=C(NC(=O)c3ccccc3)C(=O)c3ccccc3C2=O)c1	42.4	-2.6	1.5	-42.4	105.7*	103.5*	123.6*
O=C(CSc1cccc[n+]1[O-])Nc1cc2c(cc1Cl)C(=O)c1ccccc1C2=O	-8.0	3.9	-3.0	8.0	121.2*	134.6*	54.4*
c1ccc2nc3c(nc2c1)[nH]c1ccccc13	-0.3	6.5	3.7	0.3	157.8*	158.4*	13.9*
COc1ccccc1NC(=O)C1CCCN(c2cnccn2)C1 (stereo not given)	-14.4	0.3	4.0	14.4	95.8*	79.8*	24.0*
CCCCNC(=O)CSc1nc2ccsc2c(=O)n1CCCC(=O)NCCc1ccc(S(N)(=O)=O)cc1	18.5	0.9	-22.7	-18.5	-1.1	.	.
Nc1nc2ccccc2n1/N=C/c1ccc2c(c1)OCO2	.	4.3	-5.2	.	14.6	.	.

Assay outcomes from PubChem.
